Reference: ChEMBL document CHEMBL1145520, “RAS-RAF-MEK-dependent oxidative cell death involving voltage-dependent anion channels” (Nature, 2007)
Activity calls are given as the source filed them. No cut-off for these calls is given here.

Key:
BJ [1] = assay: Induction of cytochrome c release in cytosolic fraction of human BJ cells expressing TERT, LT, ST and RAS G12V mutant genes at 20 ug/ml; format: functional, cell-based
Summary of the method: (§1)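 BJ-TERT/LT/ST/RASV12 cells seeded 3 × 10^6 per dish, incubated overnight at 37 °C, 5% CO2, then exposed to erastin 20 µg/ml for 6–26 h. Fractionated on ice by needle lysis: nuclei spun out at 400g, mitochondria pelleted at 10,500g. Cytochrome c detected by western blot in cytosolic and mitochondrial fractions.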

BJ [2] = assay: Induction of cell death in human BJ cells expressing TERT, LT, ST and RAS G12V mutant genes cells in presence of MEK inhibitor 2 by trypan blue exclusion method; format: functional, cell-based
[3] = target: T1, Mitogen-activated protein kinase; ERK1/ERK2 (Homo sapiens) (UniProt P27361+P28482); assay: Effect on ERK1/2 phosphorylation in human […] cells by Western blot; format: cell-based; conditions: SK-N-MC
Summary of the method: (§2)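 Washed cells were lysed in pH 7.4 HEPES buffer containing orthovanadate, NaF, pyrophosphate, β-glycerophosphate and protease inhibitors. Lysates were run on SDS-PAGE, transferred to PVDF and blocked 1 h at room temperature. Blots were probed with a multiplex phospho-signalling antibody cocktail and read by infrared fluorescence scanning.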

HT-1080 [4] = assay: Induction of cell death in human HT1080 cells in presence of MEK 1/2 inhibitor by trypan blue exclusion method; format: functional, cell-based
Calu-1 = assay: Inhibition of human Calu1 cells expressing KRAS with activating mutations by trypan blue exclusion assay; format: functional, cell-based
Summary of the method: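 Calu-1 lung carcinoma cells (activating KRAS mutation) treated with erastin dilutions. Viability measured by Trypan blue exclusion with an automated cell viability analyser after trypsinization and resuspension in growth medium. IC50 derived from the dose series.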

[5] = Induction of cell death in human Hs51.T cells; format: functional, cell-based
BJ [6] = assay: Induction of cytochrome c release in mitochondrial fraction of human BJ cell expressing TERT, LT, ST and RAS G12V mutant genes at 20 ug/ml; format: functional, cell-based; summary of the method: as §1
SK-LMS-1 = assay: Induction of cell death in human SKLMS1 cells; format: functional, cell-based
[7] = Induction of cell death in human MES-SA cells; format: functional, cell-based
HeLa [8] = assay: Induction of pro-caspase 3 cleavage in human HeLa cells; format: functional, cell-based
Summary of the method: (§3)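 Cells either untreated, given staurosporine, or given erastin for 6–10 h, then lysed in HEPES pH 7.4 buffer with phosphatase and protease inhibitors. Lysates run on SDS-PAGE, blotted to PVDF, probed with antibodies detecting active caspase-3, with actin as loading control. Bands read on infrared imager.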

HOS = assay: Induction of cell death in human HOS cells; format: functional, cell-based
BJ [9] = assay: Induction of cell death in human BJ cells expressing TERT, LT, ST and RAS G12V mutant genes; format: functional, cell-based
[10] = target: T1, Mitogen-activated protein kinase; ERK1/ERK2 (Homo sapiens); assay: Effect on ERK1/2 phosphorylation in human SKES1 cells by Western blot; format: cell-based; summary of the method: as §2
A673 [11] = assay: Induction of cell death in human A673 cells; format: functional, cell-based
[12] = target: T1, Mitogen-activated protein kinase; ERK1/ERK2 (Homo sapiens); assay: Effect on ERK1/2 phosphorylation in human TC71 cells by Western blot; format: cell-based; summary of the method: as §2
[13] = Induction of cell death in human TC32 cells; format: functional, cell-based, TC-32
LNCaP = assay: Induction of cell death in human LNCaP cells; format: functional, cell-based
[14] = target: Non-selective voltage-gated ion channel VDAC2 (Homo sapiens, UniProt P45880); assay: Binding affinity to human VDAC2
SVR = assay: Induction of cell death in human SVR cells; format: functional, cell-based
[15] = Induction of cell death in human A431NS cells; format: functional
BJ [16] = assay: Prevention of induction of cell death in human BJ cells expressing TERT, LT, ST and RAS G12V mutant genes cells after 24 hrs in presence of butylated hydroxytoluene; format: functional, cell-based
Summary of the method: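 BJ-TERT/LT/ST/RASV12 cells treated 24 h with erastin across roughly 1–2.5 µM, together with DMSO or an antioxidant (α-tocopherol, BHT or β-carotene). Viability read afterwards.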

U-937 = assay: Induction of cell death in human U937 cells; format: functional, cell-based
[17] = target: T1, Mitogen-activated protein kinase; ERK1/ERK2 (Homo sapiens); assay: Effect on ERK1/2 phosphorylation in human BJ cells expressing TERT, LT, ST and RAS G12V mutant genes cells by Western blot; format: cell-based; summary of the method: as §2
BJ [18] = assay: Effect on intracellular oxidative species in TERT expressing human BJ cells at 4.6 uM; format: functional, cell-based
Summary of the method: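 Cells seeded at 3 × 10^5 per 60 mm dish were grown overnight, then exposed to 4.6 erastin for 2–12 h; H2O2 for 5 min served as positive control. Cells were loaded with H2DCF-DA for 10 min, trypsinized, PBS-washed and stained with propidium iodide. Read-out was flow cytometry as percent of cells with DCF fluorescence in gate M1; n = 2.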

HT-1080 [19] = assay: Induction of pro-caspase 3 cleavage in human HT1080 cells; format: functional, cell-based; summary of the method: as §3
HCT-116 = assay: Induction of cell death in human HCT116 cells; format: functional
BJ [20] = assay: Induction of mitochondrial structural integrity loss in human BJ cells expressing TERT, LT, ST and RAS G12V mutant genes cells at 37 uM after 10 hrs; format: functional, cell-based
Summary of the method: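 BJ-TERT/LT/ST/RASV12 cells exposed 10 h to erastin (37 µM per legend; 20 µg/ml in methods), then fixed in 2.5% glutaraldehyde in 0.1 M Sorenson's buffer pH 7.2 and post-fixed in 1% OsO4. Sections stained with uranyl acetate/lead citrate.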

[21] = target: T1, Mitogen-activated protein kinase; ERK1/ERK2 (Homo sapiens); assay: Effect on ERK1/2 phosphorylation in human TC32 cells by Western blot; format: cell-based; summary of the method: as §2
U2OS = assay: Induction of cell death in human U2OS cells; format: functional, cell-based
HeLa [22] = assay: Induction of PARP1 cleavage in human HeLa cells; format: functional, cell-based
Summary of the method: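 Cells were left untreated or given staurosporine or erastin for 6 or 8 h. Lysates were analysed by western blot for full-length and cleaved PARP1, with actin as loading control.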

SW872 = assay: Induction of cell death in human SW872 cells; format: functional
HT-1080 [23] = assay: Induction of cell death in human HT1080 cells in presence of MEK inhibitor 2 by trypan blue exclusion method; format: functional, cell-based
HL-60 = assay: Induction of cell death in human HL60 cells; format: functional
BJ [24] = assay: Induction of cell death in human BJ cells expressing TERT, LT, ST and RAS G12V mutant genes cells in presence of PD-98059 by trypan blue exclusion method; format: functional, cell-based
A673 [25] = assay: Induction of pro-caspase 3 cleavage in human A673 cells; format: functional, cell-based; summary of the method: as §3

T1 sequence (P27361 whole entry, looked up): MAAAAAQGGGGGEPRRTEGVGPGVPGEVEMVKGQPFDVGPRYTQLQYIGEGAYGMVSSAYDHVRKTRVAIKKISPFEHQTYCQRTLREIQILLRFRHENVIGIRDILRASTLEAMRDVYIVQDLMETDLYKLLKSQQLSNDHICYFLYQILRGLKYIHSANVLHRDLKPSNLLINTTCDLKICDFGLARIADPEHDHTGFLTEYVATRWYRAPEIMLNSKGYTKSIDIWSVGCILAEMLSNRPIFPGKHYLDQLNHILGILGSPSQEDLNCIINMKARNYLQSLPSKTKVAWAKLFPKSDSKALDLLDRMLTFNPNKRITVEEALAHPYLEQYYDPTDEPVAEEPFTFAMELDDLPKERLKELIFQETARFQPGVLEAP
T1 sequence (P28482 whole entry, looked up): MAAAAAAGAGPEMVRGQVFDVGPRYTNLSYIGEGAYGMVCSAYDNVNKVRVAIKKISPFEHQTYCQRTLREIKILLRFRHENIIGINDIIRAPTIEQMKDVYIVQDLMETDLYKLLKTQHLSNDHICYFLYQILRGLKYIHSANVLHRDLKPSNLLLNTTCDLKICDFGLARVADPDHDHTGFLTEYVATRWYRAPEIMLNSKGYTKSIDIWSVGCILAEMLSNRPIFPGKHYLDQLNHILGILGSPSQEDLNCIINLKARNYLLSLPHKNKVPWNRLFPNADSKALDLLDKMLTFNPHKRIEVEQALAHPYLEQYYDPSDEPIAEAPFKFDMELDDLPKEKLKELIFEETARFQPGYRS
Sequence of Non-selective voltage-gated ion channel VDAC2 (P45880 whole entry): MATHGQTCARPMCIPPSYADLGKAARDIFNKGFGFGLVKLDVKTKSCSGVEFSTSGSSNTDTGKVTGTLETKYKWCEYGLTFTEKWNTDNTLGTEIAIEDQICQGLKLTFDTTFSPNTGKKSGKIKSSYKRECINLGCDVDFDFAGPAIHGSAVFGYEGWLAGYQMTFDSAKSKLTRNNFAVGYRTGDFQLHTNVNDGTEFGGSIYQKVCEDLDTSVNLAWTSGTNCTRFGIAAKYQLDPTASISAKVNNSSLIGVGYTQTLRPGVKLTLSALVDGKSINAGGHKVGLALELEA

**Q.** For `CCOc1ccccc1-n1c(C(C)N2CCN(C(=O)COc3ccc(Cl)cc3)CC2)nc2ccccc2c1=O` (stereo unspecified) [ERASTIN], which Activity (BJ [1]) is on record?
**A.** inactive

**Q.** And the IC50 (BJ [2])?
**A.** 0.9 µM

**Q.** And the Activity [3]?
**A.** 0.05 a.u.

**Q.** And the IC50 (HT-1080 [4])?
**A.** 6 µM

**Q.** And the IC50 (Calu-1)?
**A.** 4 µM

**Q.** And the Activity [5]?
**A.** 88%

**Q.** What about the EC50 ([5]; Homo sapiens) of the same compound?
**A.** 12 µM

**Q.** And the Activity (BJ [6])?
**A.** inactive

**Q.** What about the Activity (SK-LMS-1) of the same compound?
**A.** 100%

**Q.** And the EC50 (SK-LMS-1; Homo sapiens, SK-LMS-1)?
**A.** 6 µM

**Q.** What about the Activity [7] of the same compound?
**A.** 100%

**Q.** And the EC50 ([7]; Homo sapiens, MES-SA)?
**A.** 3 µM

**Q.** What about the Activity (HeLa [8]) of the same compound?
**A.** inactive

**Q.** And the Activity (HOS)?
**A.** 100%

**Q.** And the EC50 (HOS; Homo sapiens, HOS)?
**A.** 17 µM

**Q.** What about the Activity (BJ [9]) of the same compound?
**A.** 100%

**Q.** What about the EC50 (BJ [9]; Homo sapiens, BJ) of the same compound?
**A.** 6 µM

**Q.** And the Activity [10]?
**A.** 0.25 a.u.

**Q.** And the Activity (A673 [11])?
**A.** 54%

**Q.** And the EC50 (A673 [11]; Homo sapiens, A673)?
**A.** 30 µM

**Q.** What about the Activity [12] of the same compound?
**A.** 0.23 a.u.

**Q.** What about the Activity [13] of the same compound?
**A.** 88%

**Q.** What about the EC50 ([13]; Homo sapiens, TC-32) of the same compound?
**A.** 8 µM

**Q.** What about the Activity (LNCaP) of the same compound?
**A.** 32%

**Q.** What about the EC50 (LNCaP; Homo sapiens, LNCaP) of the same compound?
**A.** 6 µM

**Q.** What about the Kd [14] of the same compound?
**A.** 0.112 µM

**Q.** What about the Activity (SVR) of the same compound?
**A.** 20%

**Q.** What about the EC50 (SVR; Mus musculus, SVR) of the same compound?
**A.** 2.5 µM

**Q.** And the Activity [15]?
**A.** 0%

**Q.** What about the Activity (BJ [16]) of the same compound?
**A.** Active

**Q.** What about the Activity (U-937) of the same compound?
**A.** 73%

**Q.** And the EC50 (U-937; Homo sapiens, U-937)?
**A.** 10 µM

**Q.** What about the Activity [17] of the same compound?
**A.** 0.92 a.u.

**Q.** And the Activity (BJ [18])?
**A.** inactive

**Q.** What about the Activity (HT-1080 [19]) of the same compound?
**A.** inactive

**Q.** And the Activity (HCT-116)?
**A.** 0%

**Q.** What about the Activity (BJ [20]) of the same compound?
**A.** Active

**Q.** What about the Activity [21] of the same compound?
**A.** 0.12 a.u.

**Q.** And the Activity (U2OS)?
**A.** 96%

**Q.** And the EC50 (U2OS; Homo sapiens, U2OS)?
**A.** 6 µM

**Q.** What about the Activity (HeLa [22]) of the same compound?
**A.** inactive

**Q.** What about the Activity (SW872) of the same compound?
**A.** 0%

**Q.** And the IC50 (HT-1080 [23])?
**A.** 1.3 µM

**Q.** And the Activity (HL-60)?
**A.** 0%

**Q.** What about the IC50 (BJ [24]) of the same compound?
**A.** 0.9 µM

**Q.** What about the Activity (A673 [25]) of the same compound?
**A.** inactive
